# Yeast superoxide – reduction of superoxide in aged yeast, primary screen, HTS; S. cerevisiae aged cells, superoxide DHE fluorescence; stronger effect = lower value; superoxide response (% of plate mean), % at 10 µM; AID 2690, 2010; 330,000 compounds, 0.18% hits;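 active = superoxide response under a set limit, about three screen SD below normal, cut at about 65% in these data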;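 also: yeast aged for seven days with compound at 30 °C before DHE staining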
# PHOSPHO1 block – PubChem AID 1565; recombinant PHOSPHO1, absorbance phosphatase assay; inhibition, % at 13.3 µM; 290,000 compounds, 1.1% hits; in the data active = inhibition above about 60%
# Target sequence (Q8TCT1 whole entry, looked up): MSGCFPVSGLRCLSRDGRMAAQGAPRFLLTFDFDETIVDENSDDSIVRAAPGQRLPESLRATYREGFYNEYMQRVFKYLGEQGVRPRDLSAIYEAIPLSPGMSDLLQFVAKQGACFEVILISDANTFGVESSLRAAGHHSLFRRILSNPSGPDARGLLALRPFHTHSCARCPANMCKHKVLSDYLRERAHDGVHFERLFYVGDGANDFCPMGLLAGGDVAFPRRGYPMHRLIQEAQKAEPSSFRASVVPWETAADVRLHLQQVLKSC
# VIM-2 inh – VIM-2 metallo-beta-lactamase inhibitors, primary screen, biochemical, epi-absorbance readout, Pseudomonas aeruginosa enzyme. 290,000 compounds, 0.89% hits. inhibition, % at 5.6 µM. purified VIM-2, nitrocefin hydrolysis, epi-absorbance fluorescence. AID 1527, 2009;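 active = inhibition above the mean of all tested compounds plus 3 SD, cutoff set per screening run, cut at about 7.5% in these data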;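 also: red hydrolysis product quenches plate fluorescence so inhibitors raise well fluorescence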
# IMP-1 inh-1 – IMP-1 metallo-beta-lactamase inhibitors, primary screen, biochemical, epi-absorbance readout, Pseudomonas aeruginosa enzyme | metallo-beta-lactamase IMP-1 (Pseudomonas aeruginosa) | purified IMP-1, nitrocefin hydrolysis, epi-absorbance fluorescence | inhibition, % at 5.6 µM | 290,000 compounds, 0.45% hits | AID 1556, 2009;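 active = inhibition above the mean plus 3 SD of all compounds in the same screening run, cut at about 4.5% in these data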
#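 System: Purified recombinant IMP-1 metallo-beta-lactamase enzyme | Measured by: Fluorescence quenching readout, ex 480/em 530 nm | Replication: Singlicate | Incubation: 15 min preincubation plus 25 min reaction at 25 °C | Evaluation: Percent inhibition from optical density relative to buffer-blank wells | Benchmarks: DMSO with and without IMP-1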
# PvdQ inh – P. aeruginosa PvdQ acylase inhibitors, primary screen, biochemical, fluorescence, plate reader and imaging, single point; inhibition, % at 10 µM; purified PvdQ acylase; 340,000 compounds, 0.063% hits; in the data active = inhibition above about 30%, passing the limit was not always enough
# IMP-1 inh-2 – IMP-1 metallo-beta-lactamase inhibitors, confirmation, selectivity assay for selective VIM-2 inhibitor project, biochemical, epi-absorbance readout, triplicate; shares compounds with VIM-2 inh; purified IMP-1, nitrocefin hydrolysis, epi-absorbance fluorescence; inhibition, % at 5.6 µM; 1,300 tested, under 10 active; call rule not given here
# VIM-2 FRET inh – VIM-2 inhibitors in FRET format, confirmation, artefact control for selective VIM-2 inhibitor project, biochemical, epi-absorbance artifact exclusion; inhibition, % at 5.6 µM; purified VIM-2, CCF2 FRET substrate hydrolysis; 1,300 compounds, 23% hits; shares compounds with VIM-2 inh;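 active = inhibition above the mean of all tested compounds plus 3 SD, cut at about 19% in these data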
# TEM-1 inh – TEM-1 serine beta-lactamase inhibitors, counter-screen for VIM-2 inhibitor project, biochemical, epi-absorbance, HTS; 1,300 compounds, 3% hits; Purified TEM-1, nitrocefin hydrolysis, epi-absorbance fluorescence; AID 1866, 2009; inhibition, % at 5.6 µM; shares compounds with VIM-2 inh;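 active = inhibition above that campaign's mean inhibition plus 3 SD, cut at about 0.46% in these data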
# Target sequence (P62593 whole entry, looked up): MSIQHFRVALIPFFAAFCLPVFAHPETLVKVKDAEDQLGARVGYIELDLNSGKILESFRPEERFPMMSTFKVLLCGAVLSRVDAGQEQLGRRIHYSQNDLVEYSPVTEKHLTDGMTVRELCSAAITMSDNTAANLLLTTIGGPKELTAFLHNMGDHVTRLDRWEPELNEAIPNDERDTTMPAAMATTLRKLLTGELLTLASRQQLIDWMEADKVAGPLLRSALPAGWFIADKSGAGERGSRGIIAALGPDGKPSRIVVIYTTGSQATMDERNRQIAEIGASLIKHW
# VIM-2 confirm 2 – VIM-2 metallo-beta-lactamase inhibitors, confirmation, biochemical, epi-absorbance, hits shared with IMP-1 screen; shares compounds with VIM-2 inh; purified VIM-2, nitrocefin hydrolysis; inhibition, % at 5.6 µM; 1,300 compounds, 96% hits; AID 2187, 2009;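 active = inhibition of the VIM-2 beta-lactamase enzyme above about 11% from the earlier first-round screen, limit read from the data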
# A number is an active result; – = inactive; · = no result shown. Hits are enriched below; roughly 2.2% of the tested compounds scored in any of these assays.
SMILES,Yeast superoxide,PHOSPHO1 block,VIM-2 inh,IMP-1 inh-1,PvdQ inh,IMP-1 inh-2,VIM-2 FRET inh,TEM-1 inh,VIM-2 confirm 2
Cc1ccnc(NC(=O)C(Cc2ccccc2)NC(=O)c2ccccc2)c1 (configuration not stated),–,·,·,·,–,·,·,·,·
Cc1c(OCC(=O)N2CCC[C@@H]2C(=O)O)ccc2c3c(c(=O)oc12)CCC3,–,–,35.5,–,–,–,50.8,–,37.2
Cc1cc(C)c2c(c1)c1nnc(SCCN3CCOCC3)nc1n2C,·,–,23.4,–,–,–,–,–,30.7
CC1CN(S(=O)(=O)c2cc(C(=O)N(C)Cc3cccs3)ccc2Cl)CC(C)O1 (configuration not stated),–,·,·,·,–,·,·,·,·
COc1cnc(-c2ccccn2)nc1Oc1cccc(Cl)c1,–,–,17,–,–,–,–,–,36
Cn1nccc1C(=O)Nc1ccc2c(c1)OCO2,–,–,–,–,–,·,·,·,·
CS(=O)(=O)N1CCC(Oc2cccc(C(=O)NCCCC3CCCC3)c2)CC1,–,–,–,–,–,·,·,·,·
CCn1c(N2CCN(C(=O)c3ccco3)CC2)nc2ccccc21,–,·,–,–,–,·,·,·,·
O=C1C2C3C=CC(C4CC34)C2C(=O)N1/N=C/c1ccc(-c2ccc([N+](=O)[O-])cc2)o1 (configuration not stated),–,–,–,–,–,·,·,·,·
CCOC(=O)c1ccc2ncc(C(=O)OCC)c(NCCCN3CCOCC3)c2c1,–,–,26.4,–,–,–,–,–,53.2
O=[N+]([O-])c1ccccc1/C=N/n1c(C(F)(F)F)n[nH]c1=S,–,–,14.0,–,–,–,54.9,–,35.8
CCCc1cc(NCCCn2ccnc2)n2nc(C)c(-c3ccccc3)c2n1,–,–,25.9,–,–,–,–,–,46.9
CCCC[n+]1ccn(-c2nc3ccccc3nc2[N-]S(=O)(=O)c2cccs2)c1,–,76.8,18.6,–,–,–,–,–,21.0
O=C(CSc1cn(CCNC(=O)c2cccs2)c2ccccc12)NC1CCCC1,–,–,–,–,–,·,·,·,·
Cc1ccc(S(=O)(=O)N2CCCCC2C(=O)N2CCN(c3ccccc3F)CC2)cc1 (configuration not stated),–,–,–,–,–,·,·,·,·
Cc1nn2c3ccccc3nc2c2ccccc12,–,–,13.3,–,–,–,–,–,27.2
CCCc1cc(=O)oc2cc(C)cc(OC(C)C(=O)NCCCn3ccnc3)c12 (configuration not stated),–,–,18,–,–,–,–,–,28
O=C(CN1C(=O)NC2(CCCC2)C1=O)OCC(=O)c1cccc(Cl)c1,·,·,·,·,–,·,·,·,·
Cc1ccc(NC(=O)c2cc(Cl)ccc2[N+](=O)[O-])cc1C,–,–,–,–,–,·,·,·,·
COc1ccc(-c2cccc(NC(=O)c3cccs3)c2)nn1,–,·,·,·,–,·,·,·,·
O=[N+]([O-])c1ccc(C23CC4CC(CC(O)(C4)C2)C3)cc1,–,–,15,–,·,–,34,–,22
CCc1c(C)nc2cc(-c3cccc(Br)c3)[nH]n2c1=O,–,·,–,–,–,·,·,·,·
CCCC[C@@H](CNC)NC[C@H](Cc1ccc(O)cc1)NCCc1ccc(OCC)cc1,–,–,67,–,–,–,–,–,70
Cc1cc(N2O[C@H]3C=C[C@@H]2C3)no1,–,·,·,·,–,·,·,·,·
O=c1cc(-c2ccc(O)cc2)oc2c1ccc1ccccc12,–,·,·,·,–,·,·,·,·
SMILES,Yeast superoxide,PHOSPHO1 block,VIM-2 inh,IMP-1 inh-1,PvdQ inh,IMP-1 inh-2,VIM-2 FRET inh,TEM-1 inh,VIM-2 confirm 2
O=C(OCc1ccccc1)C1=[N+]([O-])OC(C(=O)OCc2ccccc2)C1c1c[nH]c2ccccc12 (configuration not stated),–,–,13.1,–,–,–,–,–,–
Cc1nc(-c2ccc(S(=O)(=O)Nc3ccc(Br)cc3F)cc2)co1,–,–,–,–,–,·,·,·,·
CC(=O)NCCn1c(SCC(=O)c2ccccc2)nc2ccccc2c1=O,–,–,14,–,–,–,24,–,20
O=C(O)c1cc([N+](=O)[O-])c(NCCC2=CCCCC2)c([N+](=O)[O-])c1,–,–,–,–,–,·,·,·,·
CCc1nnc(NC(=O)CCC(=O)N2CCN(Cc3cc(Cl)ccc3OC)CC2)s1,–,–,–,–,–,·,·,·,·
CC1CCCCC1n1c(-c2cccnc2)n[nH]c1=S (configuration not stated),–,–,19.1,–,–,–,49.3,–,31.7
Cc1ccc(-n2c(-c3nn(C)cc3Cl)n[nH]c2=S)cc1,–,–,17,–,–,–,50,–,31
CCN(CC)CCOc1cc2c(nn1)Oc1ccccc1N2C,–,–,18.0,–,–,–,–,–,20.1
CC[C@H](C)Cc1cn([C@@H](CCCCNC(=O)OC(C)(C)C)C(=O)NCCCCCCCCCCC(=O)N2CCN(C(=O)OC(C)(C)C)CC2)nn1,–,·,·,·,–,·,·,·,·
Cc1cc(NCC2CCCO2)n2c(nc3ccccc32)c1C#N (configuration not stated),–,–,12.6,–,–,–,–,–,38.5
CCOc1ccccc1N(CC(=O)NC1CCCC1)C(=O)CNC(=O)c1cccs1,–,–,–,–,–,·,·,·,·
O=C(NCCN1CCOCC1)C1CCN(Cc2ccccc2O)CC1,–,–,–,–,–,·,·,·,·
Cc1cc(N2C(=O)CC(N3CCN(c4ccc(C(=O)c5cccs5)cc4)CC3)C2=O)no1 (configuration not stated),–,–,13.2,–,–,–,–,–,–
CN(C)N=Nc1ccc(S(N)(=O)=O)cc1,–,–,–,–,–,·,·,·,·
COC(=O)c1cc(-c2ccccc2)on1,–,–,–,–,–,·,·,·,·
CCN(CC)CC(=O)Nc1cccc2c1C(=O)c1ccccc1C2=O,–,–,–,–,–,·,·,·,·
COC(=O)CSc1nc(N)c(C#N)c(-c2ccc(O)cc2)c1C#N,–,–,18,–,–,–,–,–,36
COc1ccc(OC)c(S(=O)(=O)N(C(C)=O)c2ccc3oc(=O)sc3c2)c1,–,–,–,–,–,·,·,·,·
Cc1cc(C(=O)Nn2c(-c3ccc(Br)cc3)nc3ccccc3c2=O)ccc1[N+](=O)[O-],–,–,–,–,–,·,·,·,·
